The record followed here is the RNAGym collection of RNA variant scans (doi:10.1126/science.aae0568).

This sample holds only a part of the variants without activity.

B1: tRNA (parent)
chain: GUUCCGUUGGCGUAAUGGUAACGCGUCUCCCUCCUAAGGAGAAGACUGCGGGUUCGAGUCCCGUACGGAACG

Variants of B1 are the subject of this series. In words: yeast fitness relative to wild type (ratio to wild type); higher = fitter; tRNA-Arg(CCU), competitive growth, 37 C, YPD. The gist of the method:
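For this measurement, the tRNA-Arg(CCU) gene was varied by chemical synthesis at a 3% per-site mutation rate across 69 sites, and each variant was placed at the native genomic locus in Saccharomyces cerevisiae. The pooled strains went through a 24-hour competition in YPD at 37°C in six parallel replicates, with amplicons from start and end populations read by 100-nucleotide paired-end sequencing. Darwinian fitness relative to wild type followed from the change in each genotype's frequency. Genotypes needed ≥ 100 starting reads, and estimates < 0.5 were set to 0.5.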
On to GUUCCUUUGGCGUAAUGGUAACGCGUGUCCCUCCUAAGGAGAAGACUGCGGGUUCGAGUCCCGUACGGAACG [G6U C27G], for which the yeast fitness is 0.545.

For the variant GUUCCGAUGGCGUAAUGGUAUCGCGUCUCCCUCCUAAGGAGAAGACUGCGGGUUCGAGUCCCGUCCGGAACG [U7A A21U A65C], the yeast fitness came to 0.577.

Turning to GUUCCUUUGGCGUAAUGGUAACGCGUCUCCCUCUUAAGGAGAAGACUGCGGGUUCGAGUCUCGUACGGAACG [G6U C34U C61U], the yeast fitness was no more than 0.5. On to GUUCCGAUGGCGUACUGGUAACGCGUCUCCCUCCUAAGGAGAAGACUGCGGGUUGGAGUCCCGUACGGAACG [U7A A15C C55G], for which the yeast fitness was no more than 0.5. With GUUCCGAUGGCGUAAUGGUACCGCGUCUUCCUCCUAGGGAGAAGACUGCGGGUUUGAGUCCCGUACGGAACG [U7A A21C C29U A37G C55U], the yeast fitness is 0.568. Regarding GUUCCGAUGGCGUUAUGGUAACGCGUCUCCGUCCUAAGGAGAAGACUGCGGGUUCGAGUCCCGUACGGAACG [U7A A14U C31G], the yeast fitness is no more than 0.5.

For the variant GUUCCGAUGGCGUAUUGGUAACGCGUCUCCCUCCUAAGGAGAAGACUGCGGGCUCGAGUCCCGUACGGAACG [U7A A15U U53C], the yeast fitness is no more than 0.5. For the variant GUUCCGAUGGCGUAAUGGUGACGCGUCUCCCUCCUAAGGAGAAGACUGCGGGUUCGAGUCACGUACGGAACG [U7A A20G C61A], the yeast fitness came to 0.616. For the variant GUUCCUUUGGCGUAAUGGUAACGCGUCUCCCUCCUAAGGAGAACACUGCGGGUUCCAGUCCCGUACGGAACG [G6U G44C G56C], the yeast fitness is no more than 0.5. As for GUUCCGAUGGCGUAAUGGUCACGCGUCUCCCUCCUAAGGAGAAGACUGCGGGUUCGAGUCCCGUACCGAACG [U7A A20C G67C], the yeast fitness was no more than 0.5. On to GUUCCGAUGGCGUAAUGGUAUCGCGUGUCCCUGCUAAGGAGAAGUCUGCGGGUUCGAGUCCCGUACGGAACG [U7A A21U C27G C33G A45U], for which the yeast fitness came out at 0.506. As to GUUCCGAUGGCGUAAUGGUGACACGGCUCCCUCCUAAGGAGAAGACUGCGGGUUCGAGUCCCGUACGGCACG [U7A A20G G23A U26G A69C], the yeast fitness was no more than 0.5.

For the variant GUUCCGAUGGCGUAAUGGUAGCGCGUCUCGCUCCUGAGGAGAAGAGUGCGGGUUCGAGUCCCGUAUGGAACG [U7A A21G C30G A36G C46G C66U], the yeast fitness was no more than 0.5. In the case of GUUCCGAUGGCGUCAUGGUAACGCGUCUCCCUCCUAAGGAGGAGACUGCGGGUUCGUGUCCCGUACGGAACG [U7A A14C A42G A57U], the yeast fitness was no more than 0.5. In the case of GUUCCUCUGGCGUAAUGGUAACGCGUCUCCCUCCUAAGGAGAAGACUGCGGGUUCGAGUCCCGUACGGACCG [G6U U7C A70C], the yeast fitness was no more than 0.5. Consider GUUCCGAUGGCGUAAUGGUACCGCGUCUCCCUACUAAGGAGAAGUCUGCGGGUUCGAGUCCAGUACGGAACG [U7A A21C C33A A45U C62A], for which the yeast fitness was no more than 0.5.

For the variant GUUCCGAUGGCGUAAUGGUGACACGUCUCCCUCCUAAGGGGAAGACCGCGGGUUCGAGUCCCGUACGGACCG [U7A A20G G23A A40G U47C A70C], the yeast fitness was no more than 0.5. GUUCCGAUGGCGUGAUGGUACCGCGUCUCCCUCCUAAGGAGAAGACAACGGGUUCGAGUCCCGUACGGAACG [U7A A14G A21C U47A G48A]: the yeast fitness was no more than 0.5. As to GUUCCUUUGGCGUAAUGGUAACGCGUCUCCCUCUUAAGGAGAAGACUGCGGGUUCGAGUCCCGUACGGAACG [G6U C34U], the yeast fitness is 0.573. Turning to GUUCCGAUGGCGUGCUGGUAACGCGUCUCCCUCCUGAGGUGAAGAAUGCGGCUUCGAGUCCCGUACGGAUCG [U7A A14G A15C A36G A40U C46A G52C A70U], the yeast fitness was 0.649. Consider GUUCCGAUGGCGUAAUGGUAACGCGUCUCCCUCCUUAGGAGAAGGCAGCGGGUUCGAGUCCCGUACGGAACG [U7A A36U A45G U47A], for which the yeast fitness was no more than 0.5. Regarding GUUCCGAUGGCGUUAUGGUAAUGCGUAUCCCUUCUAAGGAGAAGCCUGCGGGCUCGAGUCCCGUACGGCACG [U7A A14U C22U C27A C33U A45C U53C A69C], the yeast fitness was determined as 0.632.

Take GUUCCUUUGGCGUAAUGGUAACGCGUCUCCCUUCUAAGGAGAAGACUGCGGGUUCGAGUCCCGUACGGAACG [G6U C33U]: the yeast fitness was 0.562. Take GUUCCGAUGGCGUAAUGGUAGCGCGUCUCCCUCCUAAGGAGAAGACUGCGGGUUCGAGUCCCGUACGGAACG [U7A A21G]: the yeast fitness stood at 0.738. The same measure for GUUCCGAUGGCGUAAUGGUACCGCGUCUCCCUCCUAAGGAGAAGACUGCGGGUUCGAGUCCCGUACGGAACG [U7A A21C]: 0.54; for GUUCCGAUGGCGUAAUGGUGACAUGUCUCCCUCCAAAGGAGAAGACUGCGGGUUCGAGUACCGUACGGCACG [U7A A20G G23A C24U U35A C60A A69C]: 0.548; for GUUCCGAUGGCGUACUGGUAACGCGUCUCCCUCCUAAGGAGAAGACUGCGGGUUCGGGUCCCGUACGGAACG [U7A A15C A57G]: no more than 0.5. As for GUUCCGAUGGCGUAAUGGUUACCCGACUCCCUACUAAGGAGAAGACUGCGGGUUCGUGUCCCGUACGGAACG [U7A A20U G23C U26A C33A A57U], the yeast fitness was no more than 0.5. As to GUUCCGAUGGCGUAAUGGUAUCGCGUCUCCCUCCUAACGAGAAGGCUGCGGGUUCGAGACCCGUACGGAACG [U7A A21U G38C A45G U59A], the yeast fitness was no more than 0.5. As for GUUCCGAUGGCGUACUGGUAACCCGUUUCCCUCCUAAGGAGAAGACUGCGGGUUCAAGUCACGUACGGAACG [U7A A15C G23C C27U G56A C61A], the figure is 0.602. The same measure for GUUCCGAUGGCGUAAUGGUACCGCGUCUCCCUCCUAAGGAGAAGGCUGCGGGUUCGAGUCCCGUACGGAACG [U7A A21C A45G]: 0.571; for GUUCCGAUGGCGUCAUGGUGACGCGUCUCCCUCCUAAGGAGAAGACUGCGGGUUCGAGUCCCGUACGGAACG [U7A A14C A20G]: no more than 0.5. In the case of GUUCCGAUGGCGUAAUGGUACCGCGUCUCCCUCCUAAGGAGAAGACUGCGGGUCCGAGUCCCGUACGGAACG [U7A A21C U54C], the yeast fitness was no more than 0.5. Take GUUCCGAUGGCGUAAUGGUGACACGGCUCCCUCCUAAGGAGAAGACUGCGGGUUCGAGUCCCGUACGGAACG [U7A A20G G23A U26G]: the yeast fitness stood at 0.548. In the case of GUUCCGAUGGCGUAAUGGUAUCGCGUCUCCCUCCUAAGGAAAAGACUGCGGGUUCGAGUCCCGUAAGGAACG [U7A A21U G41A C66A], the yeast fitness was 0.684. Regarding GUUCCGAUGGCGUAAUGGUAUCGCGUCUCCCUCCUAAGGAAAAGACUGCGGGUUCGAGUCCCGAACGGAACG [U7A A21U G41A U64A], the yeast fitness was no more than 0.5.

GUUCCGAUGGCGUAAUGGUGACGCGUCUCCCUCCUAAGGAGAAGACUGGGGGUUCGAGUCCCGUACAGAACG [U7A A20G C49G G67A]: the yeast fitness was no more than 0.5.
